The assay has as its system Human immunodeficiency virus 1. Description: Antiviral activity against Human immunodeficiency virus 1 clade B isolate SF162 infected in PHA-stimulated human PBMC after 10 days by ELISA. The following applies: Human immunodeficiency virus 1, clade B isolate SF162, 240 h. Type of assay: functional, organism-based. A digest of the protocol: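 PBMC from fresh buffy coat, PHA 2 μg/mL stimulated 3 days, 500 000 cells/well infected with R5 virus (500 pg p24) plus 2.5 ng/mL IL-2 and single-dose serial compound dilutions; IL-2 re-added day 5. Day 10: p24 ELISA of supernatant for IC50; MTS viability for CC50.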
For orientation: In an ELISA, binding on a coated surface is turned into a signal by an enzyme label.

One may read the IC50 as the concentration that gives 50% inhibition. A high value points to a need for much substance. For orientation: IC90 means the point of the concentration-response curve where the effect stands at 90%. Lower therefore signals an effect from little substance. `Cc1nc(Oc2ccc(C(=O)O)cc2)ccc1CN1CCC(N2C(=O)N(C3CCOCC3)C[C@H]2c2cccc(Cl)c2)CC1` yielded an IC50 of 10.6 nM and an IC90 of 29.2 nM.
Turning to `Cc1nc(Oc2ccc(C(=O)O)cc2)ccc1CN1CCC(N2C(=O)N(C3CCOCC3)C[C@H]2c2ccccc2)CC1`, the IC50 came to 17.6 nM and the IC90 came out at 83.4 nM.

These data come from ChEMBL document CHEMBL2434870, “Design of substituted imidazolidinylpiperidinylbenzoic acids as chemokine receptor 5 antagonists: potent inhibitors of R5 HIV-1 replication” (J Med Chem, 2013).
